Measured values pooled from the literature.
Organism: Severe acute respiratory syndrome coronavirus 2

Structure (SMILES)	assay	test system	setting	measurement	value
CCc1ccc(NC(=O)c2cc3c(=O)n4ccccc4nc3n2C)cc1	viral replication	Vero	1 nM	inhibition	4.08%
CCN(CC)CCOCCOC(=O)C1(c2ccccc2)CCCC1	viral replication	Vero C1008		IC50	3.89 µM
CCC(CC)COC(=O)[C@H](C)N[P@](=O)(OC[C@H]1O[C@@](C#N)(c2ccc3c(N)ncnn23)[C@H](O)[C@@H]1O)Oc1ccccc1	viral replication	Vero	0.1 µM	inhibition	64.7%
COc1ccc(C[C@@H]2c3cc(Oc4cc(C[C@@H]5c6cc(O)c(OC)cc6CCN5C)ccc4O)c(OC)cc3CCN2C)cc1	cytopathic effect	Vero C1008	0.7812 µM	inhibition	0%
CC(=O)c1cccc(NC(=O)c2cc3c(=O)n4ccccc4nc3n2C)c1	viral replication	Vero	0.1 µM	inhibition	77%
O=C(/C=C/c1ccc(O)c(O)c1/C=C/c1ccc(O)c(O)c1)O[C@H](Cc1ccc(O)c(O)c1)C(=O)O	cytopathic effect, inhibitor	Vero C1008	100 µM	inhibition	58.3%
FC(F)(F)c1ccc2c(c1)N(CCCN1CCN(CCCl)CC1)c1ccccc1S2	viral replication, inhibitor	A549-ACE2		IC50	3.89 µM
N[C@@H](Cc1cc(I)c(Oc2cc(I)c(O)c(I)c2)c(I)c1)C(=O)O	plaque formation, inhibitor	Vero C1008		EC50	7 µM
CCN(C(C)=O)c1cccc(-c2ccnc3c(C#N)cnn23)c1	viral replication, inhibitor	Vero C1008	1 µM	inhibition	42.1%
COc1ccc2c(c1)c(CC(=O)O)c(C)n2C(=O)c1ccc(Cl)cc1	plaque formation	Vero C1008		EC50	~100 µM
CC(C)(C)[C@]1(O)CCN2C[C@@H]3c4ccccc4CCc4cccc(c43)[C@H]2C1	viral replication	Vero C1008		IC50	6.61 µM
CCCCCCCCCCCCCCCCCCOCCOP(=O)(O)OC[C@H]1O[C@@](C#N)(c2ccc3c(N)ncnn23)[C@H](O)[C@@H]1O	viral replication, inhibitor, qPCR	Vero C1008	48 h	EC90	0.33 µM
C=C[C@@](C)(/C=C/c1ccc(O)cc1)CCC=C(C)C	cytopathic effect	Vero C1008	6.25 µM	inhibition	0%
Cc1cc2c(cc1C(=O)Oc1ccc(C(=O)O)cc1)C(C)(C)CCC2(C)C	viral replication, inhibitor	Vero C1008	1 µM	inhibition	49.8%
Cc1cccn2c(=O)c3cc(C(=O)Nc4ccc(N(C)C)cc4)n(C)c3nc12	viral replication	Vero	1 µM	inhibition	80%
CC(C)=CCc1c(O)ccc(C(=O)/C=C/c2ccc(O)cc2)c1O	cytopathic effect	Vero C1008	12.5 µM	inhibition	0%
Cc1cc(NC(=O)c2cc3c(=O)n4cccc(C)c4nc3n2C)ccc1Br	viral replication	Vero	10 µM	inhibition	91.9%
O=C(O[C@@H]1Cc2c(O)cc(O)cc2O[C@@H]1c1cc(O)c(O)c(O)c1)c1cc(O)c(O)c(O)c1	cytopathic effect	Vero C1008	0.7812 µM	inhibition	0%
Cn1c(C(=O)Nc2ccc(Cl)cc2)cc2c(=O)n3ccccc3nc21	viral replication	Vero	1 nM	inhibition	5.41%
N#C[C@@]1(c2ccc3c(N)ncnn23)O[C@H](CO)[C@@H](O)[C@H]1O	viral replication, inhibitor, qPCR	Vero C1008		EC50	0.38 µM
